Source: ChEMBL document CHEMBL3804820, “2-hydroxyisoquinoline-1,3(2H,4H)-diones (HIDs) as human immunodeficiency virus type 1 integrase inhibitors: Influence of the alkylcarboxamide substitution of position 4” (Eur J Med Chem, 2016)
Activity calls are given as the source filed them. The rule behind the calls is not given here.

Key:
[1] = Cytotoxicity against human HepG2 cells assessed as reduction in cell number at 100 uM after 72 hrs by fluorescent image analysis relative to untreated control; assay type: cell-based; settings: read-out: INH
Procedure, shortened: (§1)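 Contract in vitro cytotoxicity panel covering cell number, intracellular free calcium, nuclear size, membrane permeability and mitochondrial membrane potential. Compounds tested at 1.0, 30.0 and 100.0 µM; values are percentage change versus untreated control, and IC50 where derived.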

MDCK-II [2] = assay: Inhibition of human P-gp expressed in MDCK2-MDR1 cells assessed as reduction in calcien-AM efflux at 30 uM incubated for 20 mins by fluorimetry relative to control; assay type: cell-based
Procedure, shortened: (§2)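 P-gp efflux inhibition in MDR1-MDCKII cells with calcein AM substrate, tested up to 100.0 µM. Read as percentage inhibition of control.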

[3] = Cytotoxicity against human HepG2 cells assessed as reduction in cell number at 30 uM after 72 hrs by fluorescent image analysis relative to untreated control; assay type: cell-based; settings: read-out: INH; procedure, shortened: as §1
HepG2 [4] = assay: Cytotoxicity against human HepG2 cells assessed as increase in intracellular free calcium level at 1 uM after 72 hrs by fluorescent image analysis relative to untreated control; assay type: cell-based; settings: hepg2, 72 h; procedure, shortened: as §1
[5] = Cytotoxicity against human HepG2 cells assessed as reduction in nuclear size at 100 uM after 72 hrs by fluorescent image analysis relative to untreated control; assay type: cell-based; settings: read-out: INH; procedure, shortened: as §1
HepG2 [6] = assay: Cytotoxicity against human HepG2 cells assessed as increase in intracellular free calcium level at 100 uM after 72 hrs by fluorescent image analysis relative to untreated control; assay type: cell-based; settings: hepg2, 72 h; procedure, shortened: as §1
CYP2C9 = CYP2C9 (Homo sapiens, UniProt P11712); assay: Inhibition of human recombinant CYP2C9 using MFC as substrate at 10 uM incubated for 40 mins by fluorimetry relative to control; assay type: ADME; settings: recombinant CYP2C9, probe MFC
Procedure, shortened: (§3)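 Recombinant CYP isoforms, each with its fluorogenic substrate: CYP1A2 and CYP2C19 with CEC, CYP2C9 and CYP2D6 with MFC, CYP3A4 with BFC. Read as percentage inhibition of control, standard contract assays.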

[7] = tested on: Human immunodeficiency virus 1; assay: Selectivity ratio of EC50 for raltegravir resistant HIV1 harboring integrase G140S/Q148H double mutant infected in human MT4 cells to EC50 for wild type HIV1 infected in human MT4 cells; assay type: functional
Procedure, shortened: (§4)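 MT-4 cells were infected with 100–300 CCID₅₀ of virus stock (titrated in MT-4 cells) in the presence of 5-fold serial drug dilutions. EC₅₀ is the concentration giving 50% protection against virus-induced cytopathic effect, read by MTT reduction (MT-4/MTT assay). The value is the fold-change in EC₅₀ for each mutant strain relative to the wild-type HIV-1 strain.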

CYP3A4 = CYP3A4 (Homo sapiens, UniProt P08684); assay: Inhibition of human recombinant CYP3A4 using BFC as substrate at 10 uM incubated for 30 mins by fluorimetry relative to control; assay type: ADME; settings: recombinant CYP3A4, probe BFC; procedure, shortened: as §3
MDCK-II [8] = assay: Inhibition of human P-gp expressed in MDCK2-MDR1 cells assessed as reduction in calcien-AM efflux at 1 uM incubated for 20 mins by fluorimetry relative to control; assay type: cell-based; procedure, shortened: as §2
HepG2 [9] = assay: Cytotoxicity against human HepG2 cells assessed as increase in membrane permeability at 30 uM after 72 hrs by fluorescent image analysis relative to untreated control; assay type: cell-based; settings: hepg2, 72 h
hERG (KCNH2) [10] = molecular target: T1, hERG (KCNH2) (Homo sapiens, UniProt Q12809); assay: in vitro; settings: CHO-K1 cells expressing human ERG
[11] = Cytotoxicity against human HepG2 cells assessed as reduction in mitochondrial membrane potential at 100 uM after 72 hrs by fluorescent image analysis relative to untreated control; assay type: cell-based; settings: read-out: INH; procedure, shortened: as §1
HepG2 [12] = assay: Cytotoxicity against human HepG2 cells assessed as increase in membrane permeability at 100 uM after 72 hrs by fluorescent image analysis relative to untreated control; assay type: cell-based; settings: hepg2, 72 h
[13] = Cytotoxicity against human HepG2 cells assessed as reduction in mitochondrial membrane potential at 30 uM after 72 hrs by fluorescent image analysis relative to untreated control; assay type: cell-based; settings: read-out: INH; procedure, shortened: as §1
[14] = Cytotoxicity against human HepG2 cells assessed as reduction in nuclear size at 1 uM after 72 hrs by fluorescent image analysis relative to untreated control; assay type: cell-based; settings: read-out: INH; procedure, shortened: as §1
[15] = tested on: Human immunodeficiency virus 1; assay: Selectivity ratio of EC50 for raltegravir resistant HIV1 harboring integrase N155H mutant infected in human MT4 cells to EC50 for wild type HIV1 infected in human MT4 cells; assay type: functional; procedure, shortened: as §4
[16] = Cytotoxicity against human HepG2 cells assessed as reduction in nuclear size at 30 uM after 72 hrs by fluorescent image analysis relative to untreated control; assay type: cell-based; settings: read-out: INH; procedure, shortened: as §1
CYP2D6 = CYP2D6 (Homo sapiens, UniProt P10635); assay: Inhibition of human recombinant CYP2D6 using MFC as substrate at 10 uM incubated for 40 mins by fluorimetry relative to control; assay type: ADME; settings: recombinant CYP2D6, probe MFC; procedure, shortened: as §3
MDCK-II [17] = assay: Inhibition of human P-gp expressed in MDCK2-MDR1 cells assessed as reduction in calcien-AM efflux at 100 uM incubated for 20 mins by fluorimetry relative to control; assay type: cell-based; procedure, shortened: as §2
[18] = tested on: Human immunodeficiency virus 1; assay: Antiviral activity against HIV1 3B infected in human MT4 cells at 50 to 100 times antiviral EC50 added 1 to 25 hrs post infection assessed as time required for loss of inhibition of viral replication measured at 30 hrs post infection by p24 ELISA method; assay type: functional
HepG2 [19] = assay: Cytotoxicity against human HepG2 cells assessed as increase in membrane permeability at 1 uM after 72 hrs by fluorescent image analysis relative to untreated control; assay type: cell-based; settings: hepg2, 72 h
[20] = tested on: Human immunodeficiency virus 1; assay: Selectivity ratio of EC50 for raltegravir resistant HIV1 harboring integrase Q148H mutant infected in human MT4 cells to EC50 for wild type HIV1 infected in human MT4 cells; assay type: functional; procedure, shortened: as §4
[21] = Cytotoxicity against human HepG2 cells assessed as reduction in mitochondrial membrane potential at 1 uM after 72 hrs by fluorescent image analysis relative to untreated control; assay type: cell-based; settings: read-out: INH; procedure, shortened: as §1
hERG (KCNH2) [22] = molecular target: T1, hERG (KCNH2); assay: in vitro; settings: CHO-K1 cells expressing human ERG; remark: listed apart in the source
CYP2C19 = CYP2C19 (Homo sapiens, UniProt P33261); assay: Inhibition of human recombinant CYP2C19 using CEC as substrate at 10 uM incubated for 50 mins by fluorimetry relative to control; assay type: ADME; settings: recombinant CYP2C19, probe CEC; procedure, shortened: as §3
[23] = Cytotoxicity against human HepG2 cells assessed as reduction in cell number at 1 uM after 72 hrs by fluorescent image analysis relative to untreated control; assay type: cell-based; settings: read-out: INH; procedure, shortened: as §1
hERG (KCNH2) [24] = molecular target: T1, hERG (KCNH2); assay: in vitro; settings: CHO-K1 cells expressing human ERG; remark: listed apart in the source
HepG2 [25] = assay: Cytotoxicity against human HepG2 cells assessed as increase in intracellular free calcium level at 30 uM after 72 hrs by fluorescent image analysis relative to untreated control; assay type: cell-based; settings: hepg2, 72 h; procedure, shortened: as §1
CYP1A2 = molecular target: T2, CYP1A2 (Homo sapiens, UniProt P05177); assay: Inhibition of human recombinant CYP1A2 using CEC as substrate at 10 uM incubated for 30 mins by fluorimetry relative to control; assay type: ADME; settings: recombinant CYP1A2, probe CEC; procedure, shortened: as §3
T2 sequence (P05177 whole entry): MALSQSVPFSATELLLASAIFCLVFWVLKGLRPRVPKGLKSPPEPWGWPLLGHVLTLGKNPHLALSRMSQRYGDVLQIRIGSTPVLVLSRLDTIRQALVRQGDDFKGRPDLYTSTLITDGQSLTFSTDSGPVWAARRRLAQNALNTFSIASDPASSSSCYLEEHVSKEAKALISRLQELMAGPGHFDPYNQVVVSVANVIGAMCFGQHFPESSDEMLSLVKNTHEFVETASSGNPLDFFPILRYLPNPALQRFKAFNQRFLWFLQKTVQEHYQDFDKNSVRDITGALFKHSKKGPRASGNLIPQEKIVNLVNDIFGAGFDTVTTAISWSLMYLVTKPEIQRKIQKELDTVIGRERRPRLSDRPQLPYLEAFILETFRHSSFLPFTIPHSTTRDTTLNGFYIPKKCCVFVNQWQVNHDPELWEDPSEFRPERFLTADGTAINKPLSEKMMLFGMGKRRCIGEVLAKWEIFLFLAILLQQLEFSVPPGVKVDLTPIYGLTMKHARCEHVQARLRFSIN

T1 sequence (Q12809 whole entry): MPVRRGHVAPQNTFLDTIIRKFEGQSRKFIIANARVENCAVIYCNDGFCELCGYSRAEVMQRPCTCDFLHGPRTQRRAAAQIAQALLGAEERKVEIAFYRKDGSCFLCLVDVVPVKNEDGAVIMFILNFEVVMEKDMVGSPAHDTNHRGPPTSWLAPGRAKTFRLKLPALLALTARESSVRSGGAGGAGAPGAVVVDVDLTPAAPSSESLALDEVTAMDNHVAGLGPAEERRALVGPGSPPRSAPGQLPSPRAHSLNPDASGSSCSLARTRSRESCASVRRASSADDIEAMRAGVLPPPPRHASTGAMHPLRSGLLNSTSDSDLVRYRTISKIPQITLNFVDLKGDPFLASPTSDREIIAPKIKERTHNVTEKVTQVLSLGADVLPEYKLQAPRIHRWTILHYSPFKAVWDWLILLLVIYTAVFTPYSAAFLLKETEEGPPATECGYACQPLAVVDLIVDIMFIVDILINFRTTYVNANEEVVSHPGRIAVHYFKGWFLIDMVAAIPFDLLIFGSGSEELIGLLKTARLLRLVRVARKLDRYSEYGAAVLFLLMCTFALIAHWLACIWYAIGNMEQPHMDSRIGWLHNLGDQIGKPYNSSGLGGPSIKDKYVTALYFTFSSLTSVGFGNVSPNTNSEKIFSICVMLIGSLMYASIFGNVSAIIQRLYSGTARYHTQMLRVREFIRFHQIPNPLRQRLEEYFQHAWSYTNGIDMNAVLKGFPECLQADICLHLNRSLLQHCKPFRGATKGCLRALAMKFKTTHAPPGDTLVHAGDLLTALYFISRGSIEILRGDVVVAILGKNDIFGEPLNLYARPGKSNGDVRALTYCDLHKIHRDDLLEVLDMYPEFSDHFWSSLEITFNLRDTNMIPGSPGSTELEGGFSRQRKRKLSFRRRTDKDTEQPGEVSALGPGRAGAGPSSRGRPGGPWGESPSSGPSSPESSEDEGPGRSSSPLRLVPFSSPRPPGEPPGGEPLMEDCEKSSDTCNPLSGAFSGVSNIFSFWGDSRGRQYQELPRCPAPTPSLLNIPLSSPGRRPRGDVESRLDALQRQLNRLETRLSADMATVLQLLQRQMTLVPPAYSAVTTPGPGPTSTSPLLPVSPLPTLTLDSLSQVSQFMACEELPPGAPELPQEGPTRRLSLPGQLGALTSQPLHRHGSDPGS
Chain of CYP3A4 (P08684 whole entry): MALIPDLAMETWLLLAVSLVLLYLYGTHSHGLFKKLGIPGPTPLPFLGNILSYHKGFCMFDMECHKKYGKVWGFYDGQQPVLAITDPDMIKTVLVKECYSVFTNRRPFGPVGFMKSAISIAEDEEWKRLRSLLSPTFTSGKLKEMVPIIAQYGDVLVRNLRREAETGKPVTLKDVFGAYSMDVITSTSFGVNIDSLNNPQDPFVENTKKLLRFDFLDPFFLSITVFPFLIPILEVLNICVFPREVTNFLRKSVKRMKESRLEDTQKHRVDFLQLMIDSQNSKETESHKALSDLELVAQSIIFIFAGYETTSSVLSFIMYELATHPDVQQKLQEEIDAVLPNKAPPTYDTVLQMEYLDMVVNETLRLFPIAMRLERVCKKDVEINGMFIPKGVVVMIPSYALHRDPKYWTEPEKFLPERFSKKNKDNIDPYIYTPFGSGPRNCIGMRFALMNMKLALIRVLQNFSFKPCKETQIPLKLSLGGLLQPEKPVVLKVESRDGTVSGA
Chain of CYP2D6 (P10635 whole entry): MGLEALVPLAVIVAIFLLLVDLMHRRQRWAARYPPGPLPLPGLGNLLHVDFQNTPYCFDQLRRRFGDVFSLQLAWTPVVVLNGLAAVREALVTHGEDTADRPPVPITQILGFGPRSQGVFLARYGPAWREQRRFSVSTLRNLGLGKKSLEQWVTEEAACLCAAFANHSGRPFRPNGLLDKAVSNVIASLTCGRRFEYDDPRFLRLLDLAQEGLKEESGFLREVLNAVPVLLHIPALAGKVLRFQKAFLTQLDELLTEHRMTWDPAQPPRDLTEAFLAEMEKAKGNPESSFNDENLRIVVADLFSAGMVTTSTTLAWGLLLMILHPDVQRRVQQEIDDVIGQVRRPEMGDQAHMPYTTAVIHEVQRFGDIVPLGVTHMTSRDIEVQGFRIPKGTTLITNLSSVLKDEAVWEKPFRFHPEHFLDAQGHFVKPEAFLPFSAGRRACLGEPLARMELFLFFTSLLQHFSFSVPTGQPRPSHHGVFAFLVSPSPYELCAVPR
Chain of CYP2C9 (P11712 whole entry, canonical isoform): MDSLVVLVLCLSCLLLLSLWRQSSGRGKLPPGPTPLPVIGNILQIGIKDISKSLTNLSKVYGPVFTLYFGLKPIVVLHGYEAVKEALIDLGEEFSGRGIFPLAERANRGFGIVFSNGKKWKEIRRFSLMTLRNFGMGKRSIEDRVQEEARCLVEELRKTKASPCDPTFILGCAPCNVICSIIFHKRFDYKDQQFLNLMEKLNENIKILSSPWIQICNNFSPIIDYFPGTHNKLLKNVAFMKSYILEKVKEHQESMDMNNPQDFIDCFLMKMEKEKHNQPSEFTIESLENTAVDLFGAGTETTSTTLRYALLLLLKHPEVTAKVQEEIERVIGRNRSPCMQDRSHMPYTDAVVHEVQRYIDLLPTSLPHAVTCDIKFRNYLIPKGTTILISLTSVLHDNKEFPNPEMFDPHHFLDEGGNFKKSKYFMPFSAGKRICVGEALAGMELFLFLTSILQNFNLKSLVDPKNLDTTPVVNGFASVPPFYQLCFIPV
Chain of CYP2C19 (P33261 whole entry): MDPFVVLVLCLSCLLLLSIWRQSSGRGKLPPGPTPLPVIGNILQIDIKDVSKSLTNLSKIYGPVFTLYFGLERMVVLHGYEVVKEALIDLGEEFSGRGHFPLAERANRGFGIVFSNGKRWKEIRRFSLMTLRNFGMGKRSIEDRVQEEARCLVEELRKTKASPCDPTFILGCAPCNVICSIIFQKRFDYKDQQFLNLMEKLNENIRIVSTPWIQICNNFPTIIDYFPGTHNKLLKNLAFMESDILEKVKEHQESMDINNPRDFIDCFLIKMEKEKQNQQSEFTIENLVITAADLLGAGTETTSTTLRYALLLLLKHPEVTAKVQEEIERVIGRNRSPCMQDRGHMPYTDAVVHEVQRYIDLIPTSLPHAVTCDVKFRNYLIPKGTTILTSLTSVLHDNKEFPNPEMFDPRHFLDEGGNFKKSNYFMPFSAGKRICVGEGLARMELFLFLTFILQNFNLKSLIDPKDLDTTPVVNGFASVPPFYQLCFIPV

For `O=C(NCc1ccc(F)cc1)C1C(=O)N(O)C(=O)c2ccccc21` (stereo not given), the cytotoxicity at 72 h, 100 µM [1] was 16%, the inhibition (MDCK-II [2]) was -4% and the cytotoxicity at 72 h, 30 µM [3] was 25.7%. The Activity (HepG2 [4]) was -1.7%, the cytotoxicity at 72 h, 100 µM [5] was 18.7% and the Activity (HepG2 [6]) was 29.9%. The inhibition at 40 min, 10 µM (CYP2C9) was 6.4%, the “Ratio EC50” value [7] was 1 and the inhibition at 0.5 h, 10 µM (CYP3A4) was 35.9%. It also gave an inhibition (MDCK-II [8]) of -5.4%, an Activity (HepG2 [9]) of 20.3% and an inhibition at 5 min, 0.1 µM (hERG (KCNH2) [10]) of 3.4%. The cytotoxicity at 72 h, 100 µM [11] was 6.3%, the Activity (HepG2 [12]) was 41.2% and the cytotoxicity at 72 h, 30 µM [13] was -21.2%. The cytotoxicity at 72 h, 1 µM [14] was -1%, the “Ratio EC50” value [15] was 1 and the cytotoxicity at 72 h, 30 µM [16] was 13.1%. The inhibition at 40 min, 10 µM (CYP2D6) was 6.6%, the inhibition (MDCK-II [17]) was -3.7% and the Activity [18] was “Active”. The Activity (HepG2 [19]) was -0.5%, the “Ratio EC50” value [20] was 1 and the cytotoxicity at 72 h, 1 µM [21] was 11.8%. The inhibition at 5 min, 1 µM (hERG (KCNH2) [22]) was 10.6%, the inhibition at 50 min, 10 µM (CYP2C19) was 18% and the cytotoxicity at 72 h, 1 µM [23] was -22.8%. For the same compound, the inhibition at 5 min, 10 µM (hERG (KCNH2) [24]) was 13.3%, the Activity (HepG2 [25]) was 9.6% and the inhibition at 0.5 h, 10 µM (CYP1A2) was 5.2%.
